Experimental data of several laboratories.
Protocols differ between the studies behind these lines.
Action: agonist
CNR2: Cannabinoid receptor 2 (CNR2, Homo sapiens, UniProt P34972)
AHR: Aryl hydrocarbon receptor (AHR, Homo sapiens, UniProt P35869)
MC5R: Melanocortin receptor 5 (MC5R, Homo sapiens, UniProt P33032)
ADRB2: Beta-2 adrenergic receptor (ADRB2, Homo sapiens, UniProt P07550)

`CCOC(=O)[C@](CC)(CCCS(=O)(=O)CCOCCOCCNC(=O)OC(C)(C)C)NC(=O)c1ccc(C2CC2)c(Cc2ccc(F)cc2)n1` has an EC50 of 0.017 µM (CNR2; cAMP).
`CC1CCN(C(NC(=O)c2ccc(C(C)(C)C)cc2)C(Cl)(Cl)Cl)CC1` (stereo not drawn) has an EC50 of 0.0501 µM (CNR2; cAMP, TR-FRET).
The EC50 of `CC(C)OC(=O)c1cccc(C(=O)c2c[nH]c3ccccc23)n1` is reported as over 10 µM (AHR; reporter gene, luciferase).
`CSCC[C@H](NC(=O)[C@@H](NC(=O)[C@@H](N)Cc1ccc(O)cc1)C(C)C)C(=O)NCC(=O)N[C@@H](Cc1c[nH]cn1)C(=O)N[C@@H](Cc1ccccc1)C(=O)N[C@@H](CCCNC(=N)N)C(=O)N[C@@H](Cc1c[nH]c2ccccc12)C(=O)O` gave an EC50 of 23.9 µM (MC5R; reporter gene).
The EC50 of `COC(=O)c1ccccc1C(=O)c1c[nH]c2ccccc12` is reported as over 10 µM (AHR; reporter gene, luciferase).
`CSCC[C@H](NC(=O)[C@@H](NC(=O)[C@@H](N)Cc1ccc(O)cc1)C(C)C)C(=O)NCC(=O)N[C@@H](Cc1c[nH]cn1)C(=O)N[C@@H](Cc1ccccc1)C(=O)N[C@@H](CCCNC(=N)N)C(=O)N[C@@H](Cc1c[nH]c2ccccc12)C(=O)N[C@@H](CC(=O)O)C(=O)N[C@@H](CCCNC(=N)N)C(=O)O` has an EC50 of 7.36 µM (MC5R; reporter gene).
`O=c1ccn([C@@H]2O[C@H](COP(=O)(O)OP(=O)(O)O)[C@@H](O)[C@H]2O)c(=O)[nH]1` has an EC50 of 0.295 µM (P2Y purinoceptor 6 (P2RY6, Homo sapiens, UniProt Q15077); inositol phosphate).
For `COc1ccc(CNC(=S)NC(C)(C)C)cc1`, the EC50 was 1.9 µM (ADRB2; calcium signal, fluorescence).
For `N=C(N)NCCC[C@H](NC(=O)[C@H](Cc1ccccc1)NC(=O)[C@@H](N)Cc1cnc[nH]1)C(=O)N[C@@H](Cc1c[nH]c2ccccc12)C(=O)O`, the EC50 was over 100 µM (MC5R; reporter gene).
`c1ccc(Nc2nc3ccccc3nc2Nc2ccccc2)cc1` gave an EC50 of 0.0251 µM (CNR2; cAMP, TR-FRET).
The EC50 of `COC(=O)c1cccc(C(=O)c2c[nH]c3ccc(Cl)cc23)n1` is reported as 0.032 µM (AHR; reporter gene, luciferase).
For `Cc1ccc(-n2c(C)ccc2C)c2c1CC(C)(C)O2`, the EC50 was 65 µM (ADRB2; calcium signal, fluorescence).
